Experimental data from publication PMC8453771 (Journal of Clinical Pharmacology, 2021).
Like-named read-outs stand apart in the source and are kept apart here.

Experiments:
[1] = primary metabolites in plasma; cited from earlier work
UGT2B7 and UGT2B4 = conditions: in vitro; cited from earlier work
[2] = cited from earlier work
[3] = coadministration of rifampin; cited from earlier work
UGT1A9 [4] = conditions: in vitro; cited from earlier work
[5] = assay type: in vivo, human
How it was run: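 Pooled noncompartmental data from 17 phase 1 studies in healthy subjects, fasted or light meal, no co-administered drugs; solution, suspension or tablet, 0.5–300 mg. Single dose: AUCinf; multiple dose: steady-state AUCtau (tau 24 h), day-1 Cmax.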

UGT1A9 [6] = assay: UGT1A9 genotype analysis of ertugliflozin AUC pooled from phase 1 studies; assay type: in vivo, human; conditions: for Predicted mean (90% CI) ertugliflozin AUC: Wild type, fasted
How it was run: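 AUC pooled from 20 phase 1 studies of fasted oral tablets in genotyped healthy subjects. Linear AUC-versus-dose model as for dose proportionality. Three UGT1A9 variants (*1b homozygous/heterozygous, -2152 heterozygous, *3 heterozygous) entered together as categorical covariates on slope, giving fold change versus wild type for all alleles.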

[7] = coadministration of mefenamic acid; PBPK modeling; cited from earlier work
[8] = 5-mg tablet, fasted state, full model bootstrap

In the case of ertugliflozin‐2‐O‐β‐glucuronide, the “pharmacological activity of metabolite” value [1] is given as “pharmacologically inactive”.
In the case of `CCOc1ccc(Cc2cc([C@]34OC[C@](CO)(O3)[C@@H](O)[C@H](O[C@@H]3O[C@H](C(=O)O)[C@@H](O)[C@H](O)[C@H]3O)[C@H]4O)ccc2Cl)cc1` [ertugliflozin‐3‐O‐β‐glucuronide], the “pharmacological activity of metabolite” value [1] is given as “pharmacologically inactive”.
In the case of `CCOc1ccc(Cc2cc([C@]34OC[C@](CO)(O3)[C@@H](O)[C@H](O)[C@H]4O)ccc2Cl)cc1` [ertugliflozin], the “share of ertugliflozin glucuronidation by UGT2B7 and UGT2B4” value (UGT2B7 and UGT2B4) is given as 19%, the “effect of high-fat meal on ertugliflozin AUC” value ([2]; 15-mg commercial tablet) is given as “no meaningful effect” and the “effect on ertugliflozin exposure of administration with food” value [2] is given as “No clinically meaningful effect”. The “share of ertugliflozin biotransformation accounted for by glucuronidation” value [2] was roughly 90%, the “administered dose recovered in urine and feces as unchanged ertugliflozin” value ([2]; mass-balance study in humans) was roughly 35% and the “median time to maximum plasma concentrations (Tmax)” value ([2]; multiple doses, fed) was 2.0 h. The “median time to maximum plasma concentrations (Tmax)” value ([2]; single doses, fasted) was 1.0 h, the “reduction in ertugliflozin AUC” value [3] was roughly 39% and the “share of glucuronide metabolite formation catalyzed by UGT1A9” value (UGT1A9 [4]) was 81%. For the same molecule, the “predicted mean AUC” value [5, 8] was 437 ng·h/mL, the “predicted mean Cmax” value [5, 8] was 88.7 ng/mL and the “predicted mean AUC” value ([5]; 15-mg tablet, fasted state, full model bootstrap) was 1380 ng·h/mL. For the same molecule, the “AUC higher versus the tablet form” value ([5]; administered as a solution) was 16%, the “Cmax lower versus the tablet form” value ([5]; administered as a solution) was 18% and the “AUC lower relative to fasting administration” value ([5]; administered with a light meal) was 10%. The “Cmax lower relative to fasting administration” value ([5]; administered with a light meal) was 46%, the “AUC intercept, Estimate (RSE, %)” value ([5]; base model) was “–26.5 (28.8) ng·h/mL” and the “AUC slope, Estimate (RSE, %)” value ([5]; base model, AUC as linear function of dose) was 93.2 (1.50) ng·h/mL/mg. For the same molecule, the “Cmax slope, Estimate (RSE, %)” value ([5]; base model, Cmax as linear function of dose) was 16.2 (2.20) ng/mL/mg, the “relationship of AUC and Cmax to dose” value ([5]; dose range 0.5 to 300 mg, healthy subjects) was “dose‐proportional” and the “AUC intercept, Estimate (RSE, %)” value ([5]; full model) was “–33.7 (33.2) ng·h/mL”. For the same molecule, the “Solution covariate: fold change in AUC slope vs tablet, Estimate (RSE, %)” value ([5]; full model) was 1.16 (6.35), the “Solution covariate: fold change in Cmax slope vs tablet, Estimate (RSE, %)” value ([5]; full model) was 0.821 (7.08) and the “Suspension covariate: fold change in AUC slope vs tablet, Estimate (RSE, %)” value ([5]; full model) was 1.04 (3.44). The “Suspension covariate: fold change in Cmax slope vs tablet, Estimate (RSE, %)” value ([5]; full model) was 0.897 (4.77), the “effect of suspension formulation on AUC or Cmax relative to tablet” value ([5]; full model) was “did not have a significant effect” and the “AUC slope, Estimate (RSE, %)” value ([5]; full model, tablet, fasted) was 94.1 (1.76) ng·h/mL/mg. For the same molecule, the “Cmax slope, Estimate (RSE, %)” value ([5]; full model, tablet, fasted) was 17.7 (1.92) ng/mL/mg, the “decrease in AUC compared with wild-type UGT1A9” value (UGT1A9 [6]; UGT1A9-2152 heterozygous and UGT1A9*1b heterozygous variants combined) was 7.3% and the “combined effect on AUC (fold vs wild type)” value (UGT1A9 [6]; UGT1A9-2152 heterozygous and UGT1A9*1b heterozygous variants, 0.988 × 0.938) was 0.927. For the same molecule, the “Predicted mean (90% CI) ertugliflozin AUC” value (UGT1A9 [6]; 5 mg tablet) was 436 ng·h/mL, the “Predicted mean (90% CI) ertugliflozin AUC” value (UGT1A9 [6]; 15 mg tablet) was 1410 ng·h/mL and the “AUC intercept, Estimate (RSE, %)” value (UGT1A9 [6]; base model) was “–63.9 (16.3) ng·h/mL”. For the same molecule, the “AUC slope, Estimate (RSE, %)” value (UGT1A9 [6]; base model) was 96.7 (1.89) ng·h/mL/mg, the “AUC intercept, Estimate (RSE, %)” value (UGT1A9 [6]; full model) was “–50.1 (22.8) ng·h/mL” and the “effect of UGT1A9-2152 heterozygous variant on AUC” value (UGT1A9 [6]; full model, 95%CI included 1) was “did not have a significant effect”. The “AUC slope, Estimate (RSE, %)” value (UGT1A9 [6]; full model, UGT1A9 wild-type subjects) was 97.1 (3.25) ng·h/mL/mg, the “clinical relevance of UGT1A9 genotype effect on ertugliflozin exposure” value (UGT1A9 [6]; healthy subjects) was “did not have any clinically meaningful effects” and the “increase in ertugliflozin AUC” value [7] was roughly 1.5 fold.
